From ChEMBL document CHEMBL4622983, “Structure-Activity Relationship Studies of α-Ketoamides as Inhibitors of the Phospholipase A and Acyltransferase Enzyme Family” (J Med Chem, 2020) come the findings set out here.

Assay [1] addresses T1, Phospholipase A and acyltransferase 5 (Homo sapiens, UniProt Q96KN8).
T1 sequence (Q96KN8 whole entry): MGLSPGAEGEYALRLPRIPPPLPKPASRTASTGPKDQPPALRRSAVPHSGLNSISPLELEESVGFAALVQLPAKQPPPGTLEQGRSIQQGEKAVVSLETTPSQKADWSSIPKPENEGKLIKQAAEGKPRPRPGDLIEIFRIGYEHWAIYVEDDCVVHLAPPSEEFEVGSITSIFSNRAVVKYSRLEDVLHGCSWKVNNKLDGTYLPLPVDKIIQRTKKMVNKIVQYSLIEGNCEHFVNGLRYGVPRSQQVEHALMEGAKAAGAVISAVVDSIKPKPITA
The assay is described as follows: Inhibition of full-length C-terminal FLAG-tagged human PLAAT5 expressed in HEK293T cell lysate preincubated for 30 mins followed by MB064 addition and measured after 20 mins by SDS-PAGE based ABPP analysis. In kind it is cell-free, HEK-293T. Put shortly: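 Dose–response competitive ABPP on cytosol only, from HEK293T overexpressing FLAG-tagged PLAAT. Inhibitor 30 min rt, then MB064 20 min rt. PLAAT2 0.25 μg/μL with 250 nM probe; PLAAT3 0.5 μg/μL with 250 nM; PLAAT4 and PLAAT5 1 μg/μL with 500 nM. Fluorescence normalized to Coomassie. IC50 from curves, reported as pIC50 ± SEM, n = 3.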

Assay [2] has as its system U2OS. The assay is described as follows: Inhibition of serine hydrolase in human U2OS cell membrane fraction at 10 uM preincubated for 30 mins followed by FP-TAMRA addition and measured after 15 mins by SDS-PAGE based competitive ABPP analysis. Put shortly:
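U2OS membrane lysate (2.5 μg/μL) preincubated with inhibitor for 30 min at rt. FP-TAMRA 500 nM added for 15 min at rt. SDS-PAGE with in-gel fluorescence normalized to Coomassie.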

In assay [3] the target is T2, Phospholipase A and acyltransferase 5 (Homo sapiens) (UniProt Q96KN8).
T2 sequence (whole entry): T1 sequence (Q96KN8 whole entry)
The assay is described as follows: Inhibition of full-length C-terminal FLAG-tagged human PLAAT5 expressed in human U2OS cells assessed as reduction in absolute N-palmitoylethanolamine level at 10 uM incubated for 4 hrs by LC-MS/MS analysis. The assay is classed as cell-based. In outline:
(§1)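 U2OS cells transfected with PLAAT2, PLAAT5 or empty vector (PEI, 1:5 plasmid/PEI). At 24 h, switched to serum-free medium with 10 μM compound (0.1% DMSO) or DMSO for 4 h at 37 °C. Pellets extracted with MTBE against deuterated internal standards. NAEs, 2-AG and free fatty acids quantified by LC–MS/MS, normalized to live cell count. Four biological replicates; one-way ANOVA.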

Assay [4] addresses T2, Phospholipase A and acyltransferase 5 (Homo sapiens). The assay is described as follows: Inhibition of full-length C-terminal FLAG-tagged human PLAAT5 expressed in human U2OS cells assessed as reduction in 2-AG level at 10 uM incubated for 4 hrs by LC-MS/MS analysis. The assay is classed as cell-based. Put shortly: as §1
Assay [5] addresses T3, Phospholipase A and acyltransferase 2 (Homo sapiens) (UniProt Q9NWW9).
T3 sequence (whole entry): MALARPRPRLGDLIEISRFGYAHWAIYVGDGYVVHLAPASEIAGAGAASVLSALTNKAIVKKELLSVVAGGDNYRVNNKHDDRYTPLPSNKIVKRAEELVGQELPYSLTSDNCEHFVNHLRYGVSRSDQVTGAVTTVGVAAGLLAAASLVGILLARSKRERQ
The assay is described as follows: Inhibition of full-length C-terminal FLAG-tagged human PLAAT2 expressed in human U2OS cells assessed as reduction in anandamide level at 10 uM incubated for 4 hrs by LC-MS/MS analysis relative to control. The assay is classed as cell-based. Put shortly: as §1

Assay [6] has as its system U2OS. The assay is described as follows: Downregulation of N-linoleoylethanolamine level in human U2OS cells at 10 uM after 4 hrs by LC-MS/MS analysis. In kind it is functional, cell-based. In outline: as §1
In assay [7] the target is T3, Phospholipase A and acyltransferase 2 (Homo sapiens). The assay is described as follows: Inhibition of full-length C-terminal FLAG-tagged human PLAAT2 expressed in human U2OS cells assessed as reduction in absolute N-stearoylethanolamine level at 10 uM incubated for 4 hrs by LC-MS/MS analysis. In kind it is cell-based. In outline: as §1
The target of assay [8] is Monoacylglycerol lipase ABHD6 (Mus musculus) (UniProt Q8R2Y0). The assay is described as follows: Inhibition of mouse brain membrane ABHD6 assessed as enzyme remaining activity at 10 uM preincubated for 30 mins followed by MB064 or FP-TAMRA addition and measured after 15 mins by SDS-PAGE based ABPP analysis relative to control. The assay is classed as cell membranes. Put shortly: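 Mouse brain membrane proteome (2 μg/μL) preincubated with 10 μM inhibitor for 30 min at rt. Then MB064 250 nM or FP-TAMRA 500 nM for 15 min at rt. Resolved on 10% SDS-PAGE, fluorescence normalized to Coomassie. Reported as % remaining activity ± SD, n = 3.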

Assay [9] deals with Cytosolic phospholipase A2 gamma (Homo sapiens) (UniProt Q9UP65). The assay is described as follows: Inhibition of human PLA2G4C expressed in HEK293T cell lysates at 10 uM preincubated for 30 mins followed by FP-TAMRA addition and measured after 20 mins by SDS-PAGE based competitive ABPP analysis. The assay is classed as cell-free. The conditions noted are these: HEK-293T. Put shortly: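 hPLA2G4B, C or D-overexpressing membrane lysate (1 μg/μL) preincubated with inhibitor for 30 min at rt. FP-TAMRA 500 nM added for 20 min at rt. In-gel fluorescence after SDS-PAGE, normalized to Coomassie.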

The target in assay [10] is T2, Phospholipase A and acyltransferase 5 (Homo sapiens). The assay is described as follows: Inhibition of full-length C-terminal FLAG-tagged human PLAAT5 expressed in human U2OS cells assessed as reduction in arachidonic acid level at 10 uM incubated for 4 hrs by LC-MS/MS analysis. In kind it is cell-based. Put shortly: as §1
The target of assay [11] is Cytosolic phospholipase A2 (Homo sapiens) (UniProt P47712). The assay is described as follows: Inhibition of human PLA2G4A expressed in HEK293T cell lysates at 50 uM preincubated for 30 mins followed by FP-TAMRA addition and measured after 20 mins by SDS-PAGE based competitive ABPP analysis. In kind it is cell-free. The following applies: HEK-293T.
In assay [12] the test system is U2OS. The assay is described as follows: Inhibition of serine hydrolase in human U2OS cell membrane fraction at 10 uM preincubated for 30 mins followed by MB064 addition and measured after 15 mins by SDS-PAGE based competitive ABPP analysis. In outline: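 U2OS cytosol or membrane lysate at 2.5 μg/μL, pretreated with inhibitor or DMSO vehicle for 30 min at rt. Probe then added for 15 min at rt: MB064 at 2 μM or FP-TAMRA at 500 nM. Samples denatured in Laemmli buffer and resolved by SDS-PAGE. In-gel fluorescence scanned at Cy3/Cy5 settings and normalized to Coomassie staining.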

Assay [13] addresses T2, Phospholipase A and acyltransferase 5 (Homo sapiens). The assay is described as follows: Inhibition of full-length C-terminal FLAG-tagged human PLAAT5 expressed in human U2OS cells assessed as reduction in absolute N-stearoylethanolamine level at 10 uM incubated for 4 hrs by LC-MS/MS analysis. In kind it is cell-based. In outline:
as §1

For assay [14] the target is unchanged. The assay is described as follows: Inhibition of full-length C-terminal FLAG-tagged human PLAAT5 expressed in human U2OS cells assessed as reduction in absolute N-oleoylethanolamine level at 10 uM incubated for 4 hrs by LC-MS/MS analysis. In kind it is cell-based. Put shortly: as §1
The subject of assay [15] is U2OS. The assay is described as follows: Downregulation of N-arachidonoylethanolamine level in human U2OS cells at 10 uM after 4 hrs by LC-MS/MS analysis. In kind it is functional, cell-based. Put shortly: as §1

Activity calls are given as the source filed them. The calls are words filed in the database; no cut-off is given here.

Chain of Monoacylglycerol lipase ABHD6 (Mus musculus) (Q8R2Y0 whole entry): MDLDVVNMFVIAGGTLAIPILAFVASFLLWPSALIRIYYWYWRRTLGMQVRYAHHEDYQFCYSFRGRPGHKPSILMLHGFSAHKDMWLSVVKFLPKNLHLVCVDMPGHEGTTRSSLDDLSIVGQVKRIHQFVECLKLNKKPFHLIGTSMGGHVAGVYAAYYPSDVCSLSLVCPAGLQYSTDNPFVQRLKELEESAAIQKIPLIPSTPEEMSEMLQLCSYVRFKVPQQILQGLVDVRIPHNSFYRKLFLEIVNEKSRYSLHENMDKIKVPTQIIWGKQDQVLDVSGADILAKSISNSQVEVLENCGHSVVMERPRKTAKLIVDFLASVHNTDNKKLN
Chain of Cytosolic phospholipase A2 gamma (Homo sapiens) (Q9UP65 whole entry): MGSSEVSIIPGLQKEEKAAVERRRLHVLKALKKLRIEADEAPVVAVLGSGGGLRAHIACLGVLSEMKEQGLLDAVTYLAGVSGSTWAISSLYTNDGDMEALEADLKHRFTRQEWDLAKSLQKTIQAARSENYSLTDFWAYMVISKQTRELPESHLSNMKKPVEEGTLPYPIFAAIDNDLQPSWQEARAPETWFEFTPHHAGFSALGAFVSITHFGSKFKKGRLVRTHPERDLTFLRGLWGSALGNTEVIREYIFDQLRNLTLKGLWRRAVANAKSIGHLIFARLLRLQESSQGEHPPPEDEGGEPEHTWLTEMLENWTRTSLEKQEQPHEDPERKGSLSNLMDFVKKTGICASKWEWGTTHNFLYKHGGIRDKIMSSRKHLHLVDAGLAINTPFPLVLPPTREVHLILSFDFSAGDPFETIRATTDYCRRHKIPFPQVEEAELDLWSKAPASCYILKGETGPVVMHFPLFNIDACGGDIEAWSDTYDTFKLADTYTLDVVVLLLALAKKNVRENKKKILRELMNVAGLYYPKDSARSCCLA
Chain of Cytosolic phospholipase A2 (Homo sapiens) (P47712 whole entry): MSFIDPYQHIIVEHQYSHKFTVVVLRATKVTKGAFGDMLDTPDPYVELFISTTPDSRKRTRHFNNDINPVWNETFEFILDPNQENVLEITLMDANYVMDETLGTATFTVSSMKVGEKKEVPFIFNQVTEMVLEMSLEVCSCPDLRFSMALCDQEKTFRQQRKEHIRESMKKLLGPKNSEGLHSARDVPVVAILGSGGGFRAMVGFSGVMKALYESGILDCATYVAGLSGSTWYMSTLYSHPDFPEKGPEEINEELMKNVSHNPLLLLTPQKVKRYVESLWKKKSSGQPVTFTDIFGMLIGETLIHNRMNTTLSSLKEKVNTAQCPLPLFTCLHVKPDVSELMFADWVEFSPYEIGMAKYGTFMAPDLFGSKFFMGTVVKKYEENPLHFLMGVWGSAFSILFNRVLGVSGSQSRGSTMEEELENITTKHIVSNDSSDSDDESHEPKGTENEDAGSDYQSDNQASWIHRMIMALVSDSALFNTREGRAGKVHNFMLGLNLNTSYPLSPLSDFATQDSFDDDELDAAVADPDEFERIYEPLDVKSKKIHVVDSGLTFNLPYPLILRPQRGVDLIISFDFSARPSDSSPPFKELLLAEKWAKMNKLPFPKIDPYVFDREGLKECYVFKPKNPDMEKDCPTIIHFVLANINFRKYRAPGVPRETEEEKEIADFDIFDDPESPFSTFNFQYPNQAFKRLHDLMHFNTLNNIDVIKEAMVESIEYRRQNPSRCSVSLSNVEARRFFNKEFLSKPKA

Regarding `O=C(CCCc1ccccc1)C(=O)NCCc1ccc(Oc2ccccc2)cc1`, in assay [1], the IC50 (usually the point on the concentration scale where inhibition reaches its midpoint) was 39.8 nM. For the same molecule, the inhibition result in [2], in assay [4], in [6], in [9], in [10] and in assay [11] was “inactive” in each case. The inhibition result in [12] and in assay [15] was “inactive” each time. Also, the inhibition result in assay [3], in [7], in assay [13] and in assay [14] was “Active” throughout. In assay [5], the fold change (FC) came to 2. In addition, the Activity in [8] is 92%.
